This is an account of results in PubChem BioAssay AID623890 (Vanderbilt Specialized Chemistry Center, 2012).

The target of the experiment is Metabotropic glutamate receptor 5 (Rattus norvegicus) (UniProt P31424). Kind of experiment: mGlu5 glutamate response modulation check – cell-based, rat, calcium flux, Fluo-4, selectivity assay for mGlu4 lead optimization, profiling panel (AID 623890). Particulars: rat mGlu5 cells, Fluo-4 calcium flux, glutamate CRC shift, at 10 µM. An outline of the steps:
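Assay system – rat mGlu5-expressing cells loaded with Fluo-4 AM calcium dye · Buffer or medium – HEPES- and probenecid-buffered HBSS, pH 7.3 · Schedule – compound about 2.5 min before glutamate, then roughly 3 min signal recording · Detection – Fluo-4 calcium fluorescence, excitation 470 nm, emission 540 nm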
(Calcium flux is commonly read through the fluorescence of an indicator in the cells.)

Chain of Metabotropic glutamate receptor 5 (Rattus norvegicus) (P31424 whole entry, looked up): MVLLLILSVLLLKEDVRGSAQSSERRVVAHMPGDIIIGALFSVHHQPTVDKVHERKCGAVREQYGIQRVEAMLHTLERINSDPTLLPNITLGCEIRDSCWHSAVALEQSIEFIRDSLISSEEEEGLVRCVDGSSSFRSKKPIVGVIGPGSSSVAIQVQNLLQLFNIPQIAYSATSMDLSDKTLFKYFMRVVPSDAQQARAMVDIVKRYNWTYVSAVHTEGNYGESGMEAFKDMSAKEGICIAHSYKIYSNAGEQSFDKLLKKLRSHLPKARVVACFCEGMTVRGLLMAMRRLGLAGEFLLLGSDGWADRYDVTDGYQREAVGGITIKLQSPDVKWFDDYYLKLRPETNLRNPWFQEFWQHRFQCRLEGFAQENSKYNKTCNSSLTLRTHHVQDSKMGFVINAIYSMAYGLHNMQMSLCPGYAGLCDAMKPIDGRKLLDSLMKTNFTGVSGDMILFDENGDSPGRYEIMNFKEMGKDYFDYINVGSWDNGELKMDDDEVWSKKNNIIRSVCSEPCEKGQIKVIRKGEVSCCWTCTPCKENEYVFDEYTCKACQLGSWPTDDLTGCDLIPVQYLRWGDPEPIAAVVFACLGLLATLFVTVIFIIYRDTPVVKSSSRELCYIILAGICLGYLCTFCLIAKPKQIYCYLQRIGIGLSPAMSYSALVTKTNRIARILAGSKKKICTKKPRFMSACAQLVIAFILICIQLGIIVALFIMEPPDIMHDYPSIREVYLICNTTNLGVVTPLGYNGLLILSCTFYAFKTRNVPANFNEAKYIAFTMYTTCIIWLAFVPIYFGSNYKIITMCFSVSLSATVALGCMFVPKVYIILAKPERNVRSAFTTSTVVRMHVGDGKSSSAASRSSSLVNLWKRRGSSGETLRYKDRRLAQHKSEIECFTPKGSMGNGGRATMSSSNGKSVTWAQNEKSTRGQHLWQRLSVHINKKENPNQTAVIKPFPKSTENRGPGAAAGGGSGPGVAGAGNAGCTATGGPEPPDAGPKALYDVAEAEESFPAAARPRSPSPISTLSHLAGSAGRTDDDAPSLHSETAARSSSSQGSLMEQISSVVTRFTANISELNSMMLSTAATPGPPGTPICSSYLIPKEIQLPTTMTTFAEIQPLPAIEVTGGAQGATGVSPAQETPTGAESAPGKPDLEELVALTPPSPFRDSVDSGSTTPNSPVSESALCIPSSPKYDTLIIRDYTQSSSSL

Regarding `O=C(Nc1cccc(Cl)c1)c1ccccn1`, the fold shift of glutamate EC50 is 0.304. For the same molecule, the max response (measured here: glutamate max response with compound) was found to be 74%.
